What was measured:
[1] = target: Glutamate NMDA receptor; Grin1/Grin2c (Rattus norvegicus, UniProt P35439+Q00961); assay: In vitro inhibitory concentration against NMDA responses at NR1A/2C receptors expressed in Xenopus oocytes; format: functional, cell-based, Oocyte
Mus musculus = organism: Mus musculus; assay: ED50 value was calculated by mouse electric shock assay (MES).; format: functional
Method in brief: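 Anticonvulsant testing in mice by maximal electroshock. Compounds dissolved in 0.05 M Tris and given iv. Seizure protection tested at peak activity, 2 min after dosing.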

[2] = target: Glutamate NMDA receptor; Grin1/Grin2b (Rattus norvegicus, UniProt P35439+Q00960); assay: In vitro inhibitory concentration against NMDA responses at NR1A/2B receptors expressed in Xenopus oocytes; format: functional, cell-based, Oocyte
Method in brief: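 Two-electrode voltage clamp of oocytes expressing cloned NR1A/2B, held at -70 mV in Ca2+-free Ringer (BaCl2 1.8 mM, Hepes 5 mM, pH 7.4). Drugs in DMSO (0.1–1% final) applied by bath perfusion. IC50 from partial 3–5-point concentration-inhibition curves fitted with residual minimum fixed at 0.15. Mean ± SE.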

Rattus = assay: Inhibition of voltage -gated K+ currents was measured by whole cell voltage clamp recordings from dissociated rat superior cervical ganglion neurons at 10 uM; format: functional
Method in brief: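 SCG neurons from 1–4-day-old rat pups, recorded 24–48 h after plating. Whole-cell clamp held at -60 mV; 30-ms steps to +50 mV. Bath solution Hepes/glucose pH 7.4; pipette solution KCl/K-aspartate/EGTA pH 7.3. Compound diluted from 10 mM DMSO stock and applied by local perfusion after control responses. Result given as percent inhibition of sustained K+ current.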

[3] = target: T1, Adrenergic receptor alpha-1 (Rattus norvegicus, UniProt P15823+P23944+P43140); assay: Affinity for alpha-1 adrenergic receptor in rat was determined by [3H]- prazosin binding assay
T1 sequence (P15823 whole entry): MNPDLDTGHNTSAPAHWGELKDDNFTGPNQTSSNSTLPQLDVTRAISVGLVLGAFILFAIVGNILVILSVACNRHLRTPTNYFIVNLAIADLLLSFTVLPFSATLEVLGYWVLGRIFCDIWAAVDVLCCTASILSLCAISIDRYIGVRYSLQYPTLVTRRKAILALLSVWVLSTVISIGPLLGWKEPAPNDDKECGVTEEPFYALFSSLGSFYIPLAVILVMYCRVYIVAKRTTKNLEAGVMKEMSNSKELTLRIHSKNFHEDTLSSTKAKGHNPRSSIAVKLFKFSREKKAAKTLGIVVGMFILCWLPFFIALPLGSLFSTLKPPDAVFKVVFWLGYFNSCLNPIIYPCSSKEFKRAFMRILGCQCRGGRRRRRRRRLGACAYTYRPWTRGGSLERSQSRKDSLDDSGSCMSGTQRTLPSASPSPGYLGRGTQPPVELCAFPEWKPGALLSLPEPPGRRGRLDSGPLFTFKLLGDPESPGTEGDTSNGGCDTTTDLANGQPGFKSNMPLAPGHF
T1 sequence (P23944 whole entry): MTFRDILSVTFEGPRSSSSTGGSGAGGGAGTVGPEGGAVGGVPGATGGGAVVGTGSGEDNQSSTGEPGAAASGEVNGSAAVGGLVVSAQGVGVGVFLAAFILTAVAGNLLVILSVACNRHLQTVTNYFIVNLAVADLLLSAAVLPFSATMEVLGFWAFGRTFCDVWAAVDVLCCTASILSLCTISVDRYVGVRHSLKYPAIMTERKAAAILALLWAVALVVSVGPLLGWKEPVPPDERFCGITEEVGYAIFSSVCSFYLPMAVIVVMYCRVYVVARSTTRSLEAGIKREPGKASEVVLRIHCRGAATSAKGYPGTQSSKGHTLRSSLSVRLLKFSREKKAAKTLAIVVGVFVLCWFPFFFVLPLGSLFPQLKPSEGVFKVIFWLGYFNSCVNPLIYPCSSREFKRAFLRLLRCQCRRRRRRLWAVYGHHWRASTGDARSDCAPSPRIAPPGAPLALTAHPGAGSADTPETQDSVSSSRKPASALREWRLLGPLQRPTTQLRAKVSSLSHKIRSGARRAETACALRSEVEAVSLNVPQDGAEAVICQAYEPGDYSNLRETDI
T1 sequence (P43140 whole entry): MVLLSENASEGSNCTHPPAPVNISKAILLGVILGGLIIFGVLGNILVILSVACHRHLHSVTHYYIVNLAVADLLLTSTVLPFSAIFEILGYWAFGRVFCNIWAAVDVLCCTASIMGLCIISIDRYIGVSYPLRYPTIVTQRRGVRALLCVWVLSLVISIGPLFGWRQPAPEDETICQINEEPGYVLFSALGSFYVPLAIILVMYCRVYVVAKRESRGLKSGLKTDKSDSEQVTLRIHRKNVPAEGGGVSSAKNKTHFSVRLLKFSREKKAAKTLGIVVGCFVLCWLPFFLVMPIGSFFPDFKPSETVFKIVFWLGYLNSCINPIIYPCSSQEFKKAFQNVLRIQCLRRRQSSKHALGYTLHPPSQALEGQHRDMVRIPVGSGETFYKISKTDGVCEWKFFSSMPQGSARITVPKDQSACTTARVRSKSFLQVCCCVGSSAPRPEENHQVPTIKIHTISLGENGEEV
Method in brief: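 Rat cortex membranes (sucrose/Tris homogenate, washed three times in 140 mM NaCl/5 mM MgCl2/50 mM Tris-HCl pH 7.4) incubated with 0.8 nM [3H]prazosin for 60 min at room temperature. Test compounds at nine concentrations in duplicate, 1% DMSO final. Nonspecific binding defined with phentolamine. Reaction stopped by filtration through GF/B filters, then scintillation counting. IC50 from a sigmoidal fit.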

[4] = target: Glutamate NMDA receptor; Grin1/Grin2a (Rattus norvegicus, UniProt P35439+Q00959); assay: In vitro inhibitory concentration against NMDA responses at cloned NR1A/2A receptors expressed in Xenopus oocytes; format: functional, cell-based, Oocyte
Chain of Glutamate NMDA receptor; Grin1/Grin2a (Q00959 whole entry, other chains not shown): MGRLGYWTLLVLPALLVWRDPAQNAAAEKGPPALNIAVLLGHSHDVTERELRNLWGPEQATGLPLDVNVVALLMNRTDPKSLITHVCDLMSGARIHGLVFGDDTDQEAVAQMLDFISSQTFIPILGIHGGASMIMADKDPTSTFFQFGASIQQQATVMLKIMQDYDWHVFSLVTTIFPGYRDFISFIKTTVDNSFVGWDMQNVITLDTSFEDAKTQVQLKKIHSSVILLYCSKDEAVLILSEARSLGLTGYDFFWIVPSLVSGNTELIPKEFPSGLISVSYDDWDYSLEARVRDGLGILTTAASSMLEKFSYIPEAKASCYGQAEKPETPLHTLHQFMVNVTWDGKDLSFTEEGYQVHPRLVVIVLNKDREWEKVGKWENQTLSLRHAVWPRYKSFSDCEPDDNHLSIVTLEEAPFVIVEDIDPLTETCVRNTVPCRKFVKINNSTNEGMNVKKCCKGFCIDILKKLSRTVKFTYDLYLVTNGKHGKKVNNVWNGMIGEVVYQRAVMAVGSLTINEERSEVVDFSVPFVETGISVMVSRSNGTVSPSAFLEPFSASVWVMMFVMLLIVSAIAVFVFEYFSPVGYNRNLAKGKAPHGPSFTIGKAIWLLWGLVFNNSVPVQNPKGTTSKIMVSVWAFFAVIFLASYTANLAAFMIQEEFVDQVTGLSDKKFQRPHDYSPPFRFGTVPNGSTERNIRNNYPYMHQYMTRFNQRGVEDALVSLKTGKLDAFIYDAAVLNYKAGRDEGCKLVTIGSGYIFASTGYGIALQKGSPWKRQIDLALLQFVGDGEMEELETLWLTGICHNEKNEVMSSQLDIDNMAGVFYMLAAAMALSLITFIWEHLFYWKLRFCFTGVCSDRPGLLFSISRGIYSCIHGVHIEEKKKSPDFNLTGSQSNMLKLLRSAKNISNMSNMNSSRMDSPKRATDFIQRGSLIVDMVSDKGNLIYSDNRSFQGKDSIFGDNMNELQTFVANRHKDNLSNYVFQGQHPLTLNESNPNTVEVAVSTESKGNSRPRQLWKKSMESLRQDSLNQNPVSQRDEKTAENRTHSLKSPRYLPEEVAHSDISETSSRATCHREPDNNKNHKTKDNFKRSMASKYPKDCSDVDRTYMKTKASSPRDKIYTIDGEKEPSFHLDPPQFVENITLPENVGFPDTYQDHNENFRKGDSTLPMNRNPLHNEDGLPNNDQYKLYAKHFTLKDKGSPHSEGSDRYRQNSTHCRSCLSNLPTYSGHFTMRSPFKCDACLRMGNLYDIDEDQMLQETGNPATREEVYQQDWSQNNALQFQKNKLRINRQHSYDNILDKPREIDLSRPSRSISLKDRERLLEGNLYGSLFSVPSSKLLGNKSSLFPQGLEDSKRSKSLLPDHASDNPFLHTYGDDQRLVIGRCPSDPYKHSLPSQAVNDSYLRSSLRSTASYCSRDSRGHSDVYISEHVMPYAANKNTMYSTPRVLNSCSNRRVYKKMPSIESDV

Chain of Glutamate NMDA receptor; Grin1/Grin2b (Q00960 whole entry, other chains not shown, the tested form may be a part): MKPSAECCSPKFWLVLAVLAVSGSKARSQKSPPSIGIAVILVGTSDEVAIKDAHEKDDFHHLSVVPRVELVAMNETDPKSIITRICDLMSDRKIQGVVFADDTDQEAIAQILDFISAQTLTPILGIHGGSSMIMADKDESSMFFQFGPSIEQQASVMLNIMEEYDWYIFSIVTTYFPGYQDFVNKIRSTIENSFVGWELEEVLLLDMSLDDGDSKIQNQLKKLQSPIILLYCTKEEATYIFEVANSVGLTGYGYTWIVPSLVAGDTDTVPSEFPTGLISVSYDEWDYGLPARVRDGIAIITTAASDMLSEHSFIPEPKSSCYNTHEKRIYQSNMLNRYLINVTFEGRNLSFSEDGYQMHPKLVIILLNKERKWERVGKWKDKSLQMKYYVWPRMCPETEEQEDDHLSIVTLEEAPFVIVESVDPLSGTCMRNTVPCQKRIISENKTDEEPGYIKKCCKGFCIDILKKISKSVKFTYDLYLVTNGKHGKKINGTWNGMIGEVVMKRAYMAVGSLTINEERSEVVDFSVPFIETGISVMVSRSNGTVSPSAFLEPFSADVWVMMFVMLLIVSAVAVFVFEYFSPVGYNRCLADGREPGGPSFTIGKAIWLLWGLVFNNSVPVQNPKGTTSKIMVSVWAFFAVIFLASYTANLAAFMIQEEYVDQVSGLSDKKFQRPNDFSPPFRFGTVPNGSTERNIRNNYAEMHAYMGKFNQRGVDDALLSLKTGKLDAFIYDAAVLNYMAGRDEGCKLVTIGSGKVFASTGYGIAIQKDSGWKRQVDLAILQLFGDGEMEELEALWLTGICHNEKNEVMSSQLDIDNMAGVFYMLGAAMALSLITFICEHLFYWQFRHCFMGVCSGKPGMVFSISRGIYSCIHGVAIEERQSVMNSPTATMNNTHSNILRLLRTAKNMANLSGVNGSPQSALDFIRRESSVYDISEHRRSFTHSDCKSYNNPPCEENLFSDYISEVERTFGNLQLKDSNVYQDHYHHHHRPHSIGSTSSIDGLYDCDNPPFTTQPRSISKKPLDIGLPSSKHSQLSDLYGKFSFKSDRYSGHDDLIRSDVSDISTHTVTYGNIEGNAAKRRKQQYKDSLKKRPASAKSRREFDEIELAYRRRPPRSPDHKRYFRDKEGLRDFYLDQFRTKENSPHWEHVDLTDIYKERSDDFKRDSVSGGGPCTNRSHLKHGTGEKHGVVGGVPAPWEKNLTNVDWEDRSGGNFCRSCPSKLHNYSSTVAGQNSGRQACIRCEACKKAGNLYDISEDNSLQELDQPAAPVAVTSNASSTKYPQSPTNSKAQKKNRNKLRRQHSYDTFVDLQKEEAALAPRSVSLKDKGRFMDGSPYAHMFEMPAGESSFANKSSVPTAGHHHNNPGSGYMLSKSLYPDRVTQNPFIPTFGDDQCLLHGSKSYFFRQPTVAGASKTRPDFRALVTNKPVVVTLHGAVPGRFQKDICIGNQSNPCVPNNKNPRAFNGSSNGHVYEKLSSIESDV
Chain of Glutamate NMDA receptor; Grin1/Grin2c (Q00961 whole entry, other chains not shown): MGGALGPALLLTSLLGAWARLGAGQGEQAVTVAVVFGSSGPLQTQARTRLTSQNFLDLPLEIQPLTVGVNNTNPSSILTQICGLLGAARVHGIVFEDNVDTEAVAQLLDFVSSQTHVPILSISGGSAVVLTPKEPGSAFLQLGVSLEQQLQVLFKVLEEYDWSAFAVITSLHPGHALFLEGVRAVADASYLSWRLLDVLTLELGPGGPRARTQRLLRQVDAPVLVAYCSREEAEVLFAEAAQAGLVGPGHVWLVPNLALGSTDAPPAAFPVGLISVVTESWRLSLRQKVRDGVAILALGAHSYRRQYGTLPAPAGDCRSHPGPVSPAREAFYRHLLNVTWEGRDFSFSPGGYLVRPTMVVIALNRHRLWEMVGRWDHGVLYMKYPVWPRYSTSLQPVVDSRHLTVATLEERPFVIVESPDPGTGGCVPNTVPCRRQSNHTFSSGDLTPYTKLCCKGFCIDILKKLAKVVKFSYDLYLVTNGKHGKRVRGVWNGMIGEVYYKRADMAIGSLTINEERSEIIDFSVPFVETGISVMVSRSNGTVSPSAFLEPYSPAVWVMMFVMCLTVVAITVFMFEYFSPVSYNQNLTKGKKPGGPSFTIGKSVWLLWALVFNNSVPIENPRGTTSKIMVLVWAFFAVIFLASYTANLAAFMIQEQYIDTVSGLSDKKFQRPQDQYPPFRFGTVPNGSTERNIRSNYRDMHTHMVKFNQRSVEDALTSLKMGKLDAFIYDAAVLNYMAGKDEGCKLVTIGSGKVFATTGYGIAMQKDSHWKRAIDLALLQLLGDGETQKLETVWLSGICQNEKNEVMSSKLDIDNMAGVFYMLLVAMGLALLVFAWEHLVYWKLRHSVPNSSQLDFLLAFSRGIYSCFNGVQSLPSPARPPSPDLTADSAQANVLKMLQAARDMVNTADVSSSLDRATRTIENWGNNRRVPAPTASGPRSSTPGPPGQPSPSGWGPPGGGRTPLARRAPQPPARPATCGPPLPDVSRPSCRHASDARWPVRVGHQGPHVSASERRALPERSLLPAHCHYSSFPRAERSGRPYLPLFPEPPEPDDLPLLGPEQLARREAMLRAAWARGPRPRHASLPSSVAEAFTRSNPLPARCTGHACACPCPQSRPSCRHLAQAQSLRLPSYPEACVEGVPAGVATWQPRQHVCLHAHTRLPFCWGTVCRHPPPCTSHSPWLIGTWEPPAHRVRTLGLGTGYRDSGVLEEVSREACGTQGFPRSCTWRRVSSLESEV

Row | Compound | IC50 [1] [µM] | IC50 [2] [nM] | IC50 [3] [µM] | IC50 [4] [µM] | ED50 (Mus musculus) [mg/kg] | inhibition at 10 µM (Rattus) [%]
1 | OC(CN1CCC(Cc2ccc(F)cc2)CC1)c1ccc(Cl)cc1 (configuration not stated) [ELIPRODIL] | 100 | 1400 | 3.3 | 100 | 1 | 67
2 | C[C@@H]([C@H](O)c1ccc(O)cc1)N1CCC(Cc2ccccc2)CC1 [(R,S)-IFENPRODIL] |  |  | 0.22 |  | 7 | 54
3 | Cc1ccc(CC2(O)CCN(CCOc3ccc(O)cc3)CC2)cc1 | > 100 | 43 | 27 | > 100 | 1.5 | 23
4 | c1ccc(CC2CCN(CCOc3ccccc3)CC2)cc1 | > 100 | 630 | 0.82 | > 100 | 2 | 65
5 | Oc1ccc(OCCN2CCC(c3ccccc3)CC2)cc1 | > 100 | 7700 |  | 110 |  | 

Now from value to compound, other results behind:

Row | IC50 [1] [µM] | IC50 [2] [nM] | IC50 [3] [µM] | IC50 [4] [µM] | Compound | ED50 (Mus musculus) [mg/kg] | inhibition at 10 µM (Rattus) [%]
6 | > 100 | 50 | 1.6 | 21 | Oc1ccc(OCCN2CCC(Cc3ccc(F)cc3)CC2)cc1 | 3 | 53
7 | > 100 | 28 | 1.8 | > 100 | Cc1ccc(CC2CCN(CCOc3ccc(O)cc3)CC2)cc1 | 0.7 | 67
8 | > 100 | 25 | 0.47 | > 100 | Oc1ccc(OCCN2CCC(Cc3ccccc3)CC2)cc1 | 2 | 46

From ChEMBL document CHEMBL1132328, “4-Hydroxy-1-[2-(4-hydroxyphenoxy)ethyl]-4-(4-methylbenzyl)piperidine: a novel, potent, and selective NR1/2B NMDA receptor antagonist” (J Med Chem, 1999)
